The species entered for test [1] is Homo sapiens. Briefly: Selectivity ratio of Ki for recombinant cathepsin-K (unknown origin) to Ki for recombinant cathepsin-L (unknown origin). The procedure, abridged: (§1)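 FK = Ki(CatK)/Ki(CatL) and FS = Ki(CatS)/Ki(CatL). Each Ki comes from recombinant enzyme kinetics over a minimum of four inhibitor concentrations, each measured in duplicate.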
In test [2] the target is T1, Procathepsin L (Homo sapiens, UniProt P07711). As to the kind of experiment: Inhibition of recombinant cathepsin-L (unknown origin) using Z-Phe-Arg-AMC as substrate by fluorescence assay. Summed up: (§2)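 Kinetic assay with recombinant enzyme. Peptide amide stock concentrations were set by amino-acid analysis. Ki was derived from at least three inhibitor concentrations, each measured in duplicate.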
Target sequence in this assay (P07711 whole entry): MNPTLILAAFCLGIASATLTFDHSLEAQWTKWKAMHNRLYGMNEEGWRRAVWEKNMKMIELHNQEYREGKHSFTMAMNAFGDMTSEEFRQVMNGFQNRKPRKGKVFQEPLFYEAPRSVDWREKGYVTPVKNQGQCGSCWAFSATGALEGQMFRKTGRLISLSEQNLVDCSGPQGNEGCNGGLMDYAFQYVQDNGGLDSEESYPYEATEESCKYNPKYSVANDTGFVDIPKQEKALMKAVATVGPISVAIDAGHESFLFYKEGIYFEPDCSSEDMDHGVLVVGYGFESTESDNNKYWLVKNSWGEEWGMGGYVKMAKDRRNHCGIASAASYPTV

Test [3] addresses Cathepsin S (Homo sapiens, UniProt P25774). As to the kind of experiment: Inhibition of recombinant cathepsin-S (unknown origin) using Z-Val-Arg-AMC as substrate by fluorescence assay. The procedure, abridged:
(§3)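 Recombinant enzyme kinetics. Inhibitor stocks were quantified by amino-acid analysis. Ki was obtained from a minimum of four inhibitor concentrations, each run in duplicate.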

Test [4] is filed under the species Homo sapiens. Briefly: Selectivity ratio of Ki for recombinant cathepsin-B (unknown origin) to Ki for recombinant cathepsin-L (unknown origin). Summed up: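 Selectivity factor FB = Ki(CatB)/Ki(CatL). Both Ki values come from kinetic runs with the recombinant enzymes, each using at least three inhibitor concentrations in duplicate.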
For test [5], the target named is T2, Cathepsin K (Homo sapiens, UniProt P43235).
T2 sequence (P43235 whole entry): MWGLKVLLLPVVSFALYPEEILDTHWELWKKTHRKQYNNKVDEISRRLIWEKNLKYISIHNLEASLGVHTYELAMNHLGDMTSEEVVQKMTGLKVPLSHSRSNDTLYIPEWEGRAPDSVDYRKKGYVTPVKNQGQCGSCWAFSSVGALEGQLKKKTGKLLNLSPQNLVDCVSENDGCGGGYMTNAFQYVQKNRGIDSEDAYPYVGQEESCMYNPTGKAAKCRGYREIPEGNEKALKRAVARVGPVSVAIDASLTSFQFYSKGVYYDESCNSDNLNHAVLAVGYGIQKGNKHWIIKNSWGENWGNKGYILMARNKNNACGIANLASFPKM
Briefly: Inhibition of recombinant cathepsin-K (unknown origin) using Z-Phe-Arg-AMC as substrate by fluorescence assay. The procedure, abridged: as §3

The target in test [6] is T3, Cathepsin B (Homo sapiens, UniProt P07858). Briefly: Inhibition of recombinant cathepsin-B (unknown origin) using Z-Arg-Arg-AMC as substrate by fluorescence assay. The procedure, abridged: as §2
For test [7], the species on record is Homo sapiens. As to the kind of experiment: Selectivity ratio of Ki for recombinant cathepsin-S (unknown origin) to Ki for recombinant cathepsin-L (unknown origin). Summed up:
as §1

For test [8], the target named is T3, Cathepsin B. As to the kind of experiment: Irreversible inhibition of recombinant cathepsin-B (unknown origin) using Z-Arg-Arg-AMC as substrate.
In test [9] the target is T1, Procathepsin L. As to the kind of experiment: Irreversible inhibition of recombinant cathepsin-L (unknown origin) using Z-Phe-Arg-AMC as substrate.
Target sequence in this assay (P07711 114-333 limits assumed): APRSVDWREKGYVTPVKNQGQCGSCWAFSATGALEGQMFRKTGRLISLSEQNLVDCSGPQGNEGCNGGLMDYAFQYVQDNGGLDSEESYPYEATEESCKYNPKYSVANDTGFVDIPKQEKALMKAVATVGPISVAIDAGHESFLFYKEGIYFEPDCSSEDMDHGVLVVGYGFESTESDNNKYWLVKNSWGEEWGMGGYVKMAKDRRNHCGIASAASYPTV
Test [10] is filed under the species Homo sapiens. As to the kind of experiment: Selectivity ratio of Ka for recombinant cathepsin-L (unknown origin) to Ka for recombinant cathepsin-B (unknown origin).

pKi: −log10 of the molar value. Peptide text beside a SMILES is read from it. * marks the point of attachment. Cbz = O=C(OCc1ccccc1)*

Chain of Cathepsin S (P25774 whole entry): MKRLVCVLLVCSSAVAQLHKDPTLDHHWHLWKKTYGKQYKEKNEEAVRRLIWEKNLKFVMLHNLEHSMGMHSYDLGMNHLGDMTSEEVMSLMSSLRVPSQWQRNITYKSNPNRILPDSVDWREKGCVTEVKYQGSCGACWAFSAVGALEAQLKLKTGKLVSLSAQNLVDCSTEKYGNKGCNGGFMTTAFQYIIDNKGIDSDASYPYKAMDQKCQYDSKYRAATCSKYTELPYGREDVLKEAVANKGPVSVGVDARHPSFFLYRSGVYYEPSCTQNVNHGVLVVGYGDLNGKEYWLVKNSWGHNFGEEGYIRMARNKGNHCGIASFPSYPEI

One may read the pKi as −log10 of the Ki, conventionally taken in molar units. On to `CC(C)C[C@H](NC(=O)OCc1ccccc1)C(=O)N[C@@H](Cc1ccccc1)C(=O)N[C@@H](CCCCN)C(N)=O` (Cbz-Leu-Phe-Lys-NH2), for which the Ratio Ki in [1] was 473; in [4], 2630; in [7], 27. Moreover, the pKi in [2] was 6.35; in test [3], 4.92; in test [5], 3.67; in [6] it was 2.93.

Take `Cc1cccc(C)c1C(=O)OCC(=O)[C@H](CCCCN)NC(=O)[C@H](Cc1ccccc1)NC(=O)[C@H](CCCNC(=N)N)NC(=O)OCc1ccccc1`: the results for the Ka in [8] and in test [9] were 0.76 ×10⁵ /s/M and 8.75 ×10⁵ /s/M, respectively. Further, the Ratio in [10] was 11.5.

`Cc1cccc(C)c1C(=O)OCC(=O)[C@H](CCCCN)NC(=O)[C@H](Cc1ccccc1)NC(=O)[C@H](Cc1c[nH]c2ccccc12)NC(=O)OCc1ccccc1`: the figures for the Ka in test [8] and in [9] were 0.57 ×10⁵ /s/M and 3.92 ×10⁵ /s/M, respectively. Moreover, the Ratio in [10] was 6.9.

As to `NCCCC[C@H](NC(=O)[C@H](Cc1ccccc1)NC(=O)[C@H](CCCCN)NC(=O)OCc1ccccc1)C(N)=O` (Cbz-Lys-Phe-Lys-NH2), the Ratio Ki in test [1] was found to be 319; in test [4], 1680; in [7] it was 46. Moreover, the pKi in [2] is 6.05; in test [3], 4.39; in [5] it was 3.55; in test [6] it was 2.83.

As to `NCCCC[C@H](NC(=O)[C@H](Cc1ccc(-c2cccs2)cc1)NC(=O)OCc1ccccc1)C(N)=O`, the Ratio Ki stood at 200 in [1], 325 in test [4] and 233 in test [7]. The pKi in test [2] is 6.92; in test [3] it was 4.55; in test [5], 4.62; in [6] it was 4.41.

With `Cc1cccc(C)c1C(=O)OCC(=O)[C@H](CCCCN)NC(=O)[C@H](Cc1ccccc1)NC(=O)[C@H](CCCCN)NC(=O)OCc1ccccc1`, the Ka came out at 8.22 ×10⁵ /s/M in [8] and 2.52 ×10⁵ /s/M in test [9]. For the same compound, the Ratio in test [10] worked out at 0.3.

For the compound `NCCCC[C@H](NC(=O)[C@H](Cc1ccccc1)NC(=O)OCc1ccccc1)C(N)=O`, the Ratio Ki in test [1] amounted to 11; in test [4], 810; in [7] it was 13. Besides, the pKi in test [2] was 5.38; in test [3], 4.25; in [5], 4.33; in test [6], 2.47.

As to `Cc1cccc(C)c1C(=O)OCC(=O)[C@H](CCCCN)NC(=O)[C@H](Cc1ccccc1)NC(=O)[C@H](CC(C)C)NC(=O)OCc1ccccc1`, the Ka worked out at 1.36 ×10⁵ /s/M in test [8] and 2.69 ×10⁵ /s/M in test [9]. For the same compound, in [10], the Ratio was 2.

For the compound `N=C(N)NCCC[C@H](NC(=O)OCc1ccccc1)C(=O)N[C@@H](Cc1ccccc1)C(=O)N[C@@H](CCCCN)C(N)=O` (Cbz-Arg-Phe-Lys-NH2), the Ratio Ki in test [1] came out at 198; in test [4], 1760; in [7], 11. Besides, the pKi is 6.13 in [2], 5.07 in test [3], 3.83 in test [5] and 2.89 in [6].

On to `Cc1cccc(C)c1C(=O)OCC(=O)[C@H](CCCCN)NC(=O)[C@H](Cc1ccccc1)NC(=O)OCc1ccccc1`, for which the Ka in test [8] came out at 0.38 ×10⁵ /s/M; in test [9], 2.96 ×10⁵ /s/M. For the same compound, the Ratio in test [10] worked out at 7.8.

The record behind these values is ChEMBL document CHEMBL2380300, “Identification of new peptide amides as selective cathepsin L inhibitors: the first step towards selective irreversible inhibitors?” (Bioorg Med Chem Lett, 2013).
